Candida biofilm: kills Candida albicans biofilms; C. albicans biofilm + clotrimazole, Alamar Blue; inhibition, % at 6 µM; 85,000 tested, 0.14% active;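 active = inhibition above 20%; inactive = inhibition below 20%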;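 note: preformed 24 hr biofilms exposed to compound for 48 hr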
tolC growth inh: E. coli tolC mutant growth inhibition; growth inhibition, % at 10 µM (by protocol); 65,000 tested, 2.2% active; E. coli BW25113 tolC mutant growth, OD615;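 active = growth inhibition at or above a cutoff equal to the mean over every tested compound plus 3 SD, cut at about 60% in these data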;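 note: growth measured after 20 h incubation at 37 °C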
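Test system – E. coli BW25113 ΔtolC::kan, tolC deletion mutant strain · Detection – OD at 615 nm · Buffer or medium – LB with kanamycin 50 µg/mL · Times – 20 h compound exposure of bacteria at 37 °C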
PostGolgi ctrl: yeast control strain growth, post-Golgi counter-screen; inhibition, % at 10 µM; AID 738; 98,000 tested, 5% active; efflux-deficient yeast background strain, growth absorbance A615, 16 h
E coli WT exp: growth inhibitors of E. coli BW25113 wild type | growth inhibition, % at 100 µM | AID 710 | OD600 absorbance | 98,000 tested, 0.15% active;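 active = growth inhibition above about 50% at one test dose, limit read from the data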;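 note: growth measured after 20 h incubation at 37 °C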
PostGolgi yeast: growth inhibition of a yeast mutant, post-Golgi transport screen | post-Golgi transport phenotypic cell assay | inhibition, % at 10 µM | 98,000 tested, 0.9% active | AID 739;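 note: yeast cells grown in 1536-well plates; yeast grown about 18 h at 30C before absorbance read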
PTK2B oligo ant: blocks oligomerization of human Pyk2 in cells; Q14289; Q293 cells, Pyk2 FERM NanoBiT luminescence; hits give low values; z-score (the deposit names both 25 µM and 10 µM); 99,000 tested, 0.83% active;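 active = Z-score of -3 or lower, scaled per plate to the spread of control and sample wells; inactive = z-score above -3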;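 note: negative z-score means lost luminescence so less FERM oligomerization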
Target sequence (Q14289 whole entry, looked up): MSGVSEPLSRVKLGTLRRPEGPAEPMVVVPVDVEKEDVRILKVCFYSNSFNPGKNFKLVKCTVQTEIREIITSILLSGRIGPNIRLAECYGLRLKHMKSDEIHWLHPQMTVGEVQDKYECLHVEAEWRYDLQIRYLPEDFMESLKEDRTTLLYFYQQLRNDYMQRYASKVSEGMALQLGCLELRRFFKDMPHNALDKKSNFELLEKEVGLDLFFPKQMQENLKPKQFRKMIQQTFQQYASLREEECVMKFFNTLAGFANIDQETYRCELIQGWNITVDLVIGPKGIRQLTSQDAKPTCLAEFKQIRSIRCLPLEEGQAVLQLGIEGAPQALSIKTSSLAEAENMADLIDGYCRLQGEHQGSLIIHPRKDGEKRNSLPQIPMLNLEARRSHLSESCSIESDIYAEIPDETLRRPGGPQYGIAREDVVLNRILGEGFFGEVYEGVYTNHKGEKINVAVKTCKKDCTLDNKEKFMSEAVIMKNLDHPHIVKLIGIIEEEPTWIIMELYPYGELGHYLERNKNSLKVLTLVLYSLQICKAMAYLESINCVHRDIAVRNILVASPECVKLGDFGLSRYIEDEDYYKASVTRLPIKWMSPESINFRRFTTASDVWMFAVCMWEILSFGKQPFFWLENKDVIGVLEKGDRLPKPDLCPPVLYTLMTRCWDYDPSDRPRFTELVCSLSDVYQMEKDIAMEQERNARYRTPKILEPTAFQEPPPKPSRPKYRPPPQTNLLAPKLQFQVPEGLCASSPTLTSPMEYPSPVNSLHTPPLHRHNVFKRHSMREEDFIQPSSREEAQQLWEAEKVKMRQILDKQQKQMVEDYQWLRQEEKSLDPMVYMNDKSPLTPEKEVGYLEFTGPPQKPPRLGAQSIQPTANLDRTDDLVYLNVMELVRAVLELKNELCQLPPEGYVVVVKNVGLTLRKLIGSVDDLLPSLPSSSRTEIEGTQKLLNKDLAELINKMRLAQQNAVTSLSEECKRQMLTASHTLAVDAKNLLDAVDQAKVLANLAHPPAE
A number is an active result. Only some compounds are listed: those with a hit (about 6.5% of all), similar ones and a draw of the others. Cut-off read from the data, not from the text of the source, unless noted: active = inhibition above about 30%; inactive = the rest.

Results for CCn1cc(C(=O)NCc2ccco2)c(=O)c2cc(F)c(N3CCN(C(=O)c4ccco4)CC3)cc21 ?
tolC growth inh: inactive; PostGolgi ctrl: inactive; E coli WT exp: 90; PostGolgi yeast: inactive; PTK2B oligo ant: inactive

How did COC(=O)c1cn(CC(=O)N2C(C)CCCC2C)c2ccccc12 (stereo not drawn) do in these assays?
Candida biofilm: inactive; PTK2B oligo ant: inactive

Results for CCOc1cc(-c2c(C#N)c(N)nc3c2CCCC3C)ccc1O (stereo not drawn) ?
Candida biofilm: inactive; tolC growth inh: 86.5; PostGolgi ctrl: 37.9; E coli WT exp: inactive; PostGolgi yeast: inactive; PTK2B oligo ant: -3.07

What do the screens show for `CCOc1ccc2nc(NC(=O)C3CCCN(S(=O)(=O)c4cccs4)C3)sc2c1` (stereo not drawn)?
Candida biofilm: inactive; tolC growth inh: 63; PostGolgi ctrl: 48; E coli WT exp: inactive; PostGolgi yeast: 75; PTK2B oligo ant: inactive

What do the screens show for `CC(C)CCn1c(SCCc2ccccc2)nc2c1c(=O)[nH]c(=O)n2C`?
Candida biofilm: inactive; tolC growth inh: inactive; PostGolgi ctrl: 35; E coli WT exp: inactive; PostGolgi yeast: inactive; PTK2B oligo ant: inactive

How did CN(CC(=O)Nc1nc2ccccc2s1)S(=O)(=O)c1ccc(Cl)cc1 do in these assays?
Candida biofilm: inactive; PostGolgi ctrl: 31; E coli WT exp: inactive; PostGolgi yeast: inactive; PTK2B oligo ant: inactive

Results for COc1ccc(CNC(=O)C2CCCN(c3nccc(C)n3)C2)cc1 (stereo not drawn) ?
Candida biofilm: inactive; PTK2B oligo ant: inactive

What do the screens show for `CCCOc1ccc(OCCOCCN2CCc3ccccc3C2)cc1`?
PostGolgi ctrl: inactive; E coli WT exp: inactive; PostGolgi yeast: inactive; PTK2B oligo ant: inactive

Results for CCCc1nc(SCC(=O)N2CCCc3ccccc32)c2c(=O)n(C)c(=O)n(C)c2n1 ?
tolC growth inh: 78; PostGolgi ctrl: 37; E coli WT exp: inactive; PostGolgi yeast: 49

How did CCN(CC)Cc1c(O)ccc2c(=O)c(-c3ccc4c(c3)OCCO4)coc12 do in these assays?
Candida biofilm: inactive; PostGolgi ctrl: inactive; E coli WT exp: inactive; PostGolgi yeast: inactive; PTK2B oligo ant: inactive

What do the screens show for `Cc1ccccc1N(C(=O)c1cccs1)c1nc2ccccc2s1`?
PostGolgi ctrl: 35; E coli WT exp: inactive; PostGolgi yeast: inactive; PTK2B oligo ant: inactive

Results for O=C(NCc1ccco1)c1cc(S(=O)(=O)N2CCOCC2)ccc1Cl ?
Candida biofilm: inactive; tolC growth inh: inactive; PostGolgi ctrl: 35.4; E coli WT exp: inactive; PostGolgi yeast: inactive; PTK2B oligo ant: inactive

Results for CCCn1c(SCCc2ccccc2)nc2c1c(=O)[nH]c(=O)n2C ?
Candida biofilm: inactive; tolC growth inh: inactive; PostGolgi ctrl: inactive; E coli WT exp: inactive; PostGolgi yeast: inactive; PTK2B oligo ant: inactive

Results for Cc1ccccc1-c1cc(C(=O)Nc2sc(C)c(C)c2C(N)=O)c2ccccc2n1 ?
PostGolgi ctrl: 39; E coli WT exp: inactive; PostGolgi yeast: inactive; PTK2B oligo ant: inactive

How did COc1ccccc1-n1c(=S)sc2c(=O)n(Cc3ccco3)c(SC)nc21 do in these assays?
Candida biofilm: inactive; tolC growth inh: inactive; PostGolgi ctrl: 45; E coli WT exp: inactive; PostGolgi yeast: inactive; PTK2B oligo ant: inactive

Results for N#CCSc1nc2ccccc2c(=O)n1CCC(=O)NC1CCCCC1 ?
Candida biofilm: inactive; tolC growth inh: inactive; PostGolgi ctrl: 35; E coli WT exp: inactive; PostGolgi yeast: inactive; PTK2B oligo ant: inactive

Results for O=C(COc1ccccc1)Nc1cccc(-c2nnc(-c3ccccc3)o2)c1 ?
Candida biofilm: inactive; tolC growth inh: inactive; PTK2B oligo ant: inactive

Results for Cc1cc(NC(=O)C2CCCC2)nc2c1c(=O)oc1ccccc12 ?
Candida biofilm: inactive; tolC growth inh: inactive; PostGolgi ctrl: inactive; E coli WT exp: inactive; PostGolgi yeast: inactive; PTK2B oligo ant: inactive

How did Cc1cc(C)nc(/N=C(\N)Nc2ccc(F)c([N+](=O)[O-])c2)n1 do in these assays?
PostGolgi ctrl: inactive; E coli WT exp: inactive; PostGolgi yeast: inactive; PTK2B oligo ant: inactive

What do the screens show for `Cc1csc(SCC(=O)NC(=O)NCc2ccccc2)n1`?
Candida biofilm: inactive; tolC growth inh: inactive; PostGolgi ctrl: 41.9; E coli WT exp: inactive; PostGolgi yeast: inactive; PTK2B oligo ant: inactive

How did CC(C(=O)OCC(=O)Nc1ccc(S(=O)(=O)N2CCCCC2)cc1)N1C(=O)c2ccccc2C1=O (stereo not drawn) do in these assays?
PostGolgi ctrl: inactive; E coli WT exp: inactive; PostGolgi yeast: inactive; PTK2B oligo ant: inactive

How did CCOC(=O)c1c(NC(=O)CN2CCCCC2)sc2c1CCC(C=O)=C2Cl do in these assays?
PostGolgi ctrl: inactive; E coli WT exp: inactive; PostGolgi yeast: 40; PTK2B oligo ant: -3.1

How did COCc1cc(Sc2cccc(Cl)c2Cl)nc(-c2ccccc2)n1 do in these assays?
PostGolgi ctrl: inactive; E coli WT exp: inactive; PostGolgi yeast: inactive; PTK2B oligo ant: inactive

Results for CCN(CCCNC(=O)c1c(C)cc(=O)oc1C)c1ccccc1 ?
Candida biofilm: inactive; tolC growth inh: inactive; PostGolgi ctrl: inactive; E coli WT exp: inactive; PostGolgi yeast: inactive; PTK2B oligo ant: inactive

Results for COCCOC(=O)c1c(C)oc2ccc(OC(=O)c3c(OC)cccc3OC)cc12 ?
Candida biofilm: inactive; tolC growth inh: inactive; PostGolgi ctrl: inactive; E coli WT exp: inactive; PostGolgi yeast: inactive; PTK2B oligo ant: inactive

Results for CCCCn1c(=O)c(-c2ccccc2)c(O)c2ccccc21 ?
Candida biofilm: inactive; tolC growth inh: inactive; PostGolgi ctrl: 32; E coli WT exp: inactive; PostGolgi yeast: inactive; PTK2B oligo ant: inactive

What do the screens show for `CC1CCCCN1C(=O)Cn1c(=O)n(C2CCCCC2)c(=O)c2ccccc21` (stereo not drawn)?
Candida biofilm: inactive; tolC growth inh: inactive; PostGolgi ctrl: inactive; E coli WT exp: inactive; PostGolgi yeast: inactive; PTK2B oligo ant: inactive

Results for CCCc1nc(SCC(=O)N2CCC(Cc3ccccc3)CC2)c2c(=O)n(C)c(=O)n(C)c2n1 ?
Candida biofilm: inactive; tolC growth inh: 75; PostGolgi ctrl: 38; E coli WT exp: inactive; PostGolgi yeast: inactive

How did Cn1c(CSc2nc3ccc(Br)cc3[nH]2)nc2ccccc21 do in these assays?
Candida biofilm: inactive; tolC growth inh: inactive; PostGolgi ctrl: inactive; E coli WT exp: inactive; PostGolgi yeast: inactive; PTK2B oligo ant: inactive

What do the screens show for `COc1cc(/C=C/C(=O)c2ccc(Cl)s2)cc(OC)c1O`?
PostGolgi ctrl: 45; E coli WT exp: inactive; PostGolgi yeast: inactive; PTK2B oligo ant: inactive

What do the screens show for `O=C(N/N=C/c1cccc(OCc2ccccc2)c1)c1cccs1`?
Candida biofilm: inactive; PostGolgi ctrl: 37; E coli WT exp: inactive; PostGolgi yeast: inactive; PTK2B oligo ant: inactive

How did Cc1cccc(NC(=S)N2CCC(N(C)CC3CCCO3)CC2)c1C (stereo not drawn) do in these assays?
Candida biofilm: inactive; PostGolgi ctrl: 32; E coli WT exp: inactive; PostGolgi yeast: inactive; PTK2B oligo ant: inactive

Results for CC1(C)CC(=O)C=C(NCc2ccc(Cl)c(Cl)c2)C1 ?
PostGolgi ctrl: inactive; E coli WT exp: inactive; PostGolgi yeast: inactive; PTK2B oligo ant: inactive

Screening data: PubChem BioAssay, several laboratories
